As a reminder, the inhibition is the percentage by which the read-out fell short of the control. High values mean a response far below the control, low ones a response near the control. What is called IC50 is the point on the concentration scale where inhibition reaches its midpoint. The low end stands for higher potency, the high end for lower potency.

Results on 9 molecules are retold here after ChEMBL document CHEMBL2417469, “Synthesis of novel analogs of 2-pyrazoline obtained from [(7-chloroquinolin-4-yl)amino]chalcones and hydrazine as potential antitumor and antimalarial agents” (Eur J Med Chem, 2013).

Data set [1] concerns Plasmodium falciparum. The data set can be described thus: Antimalarial activity against Plasmodium falciparum NF54 infected in human serum at 20 ug/ml after 48 hrs by fluorometric method. It is filed as functional. A digest of the protocol: (§1)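 Asynchronous P. falciparum NF54 at 1.5–2% parasitemia, 5% hematocrit in RPMI with 10% human serum, exposed 48 h at 37 °C under 90% N2/5% CO2/5% O2 at the stated concentration; parasite DNA stained with ethidium bromide after proteinase K lysis; viability % = (Flu treated − medium)/(Flu untreated − medium) ×100; triplicate.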

A short description of data set [2]: Toxicity in RBC (unknown origin) assessed as hemolysis after 48 hrs at 20 to 80 ug/ml by spectrophotometry. The following applies: red blood cells (RBC); read-out: Activity. It is filed as cell-based, Erythrocyte. A digest of the protocol:
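Red blood cells at 5% hematocrit in RPMI 1640 exposed to 20, 40 and 80 µg/mL for 48 h at 37 °C; free hemoglobin read spectrophotometrically at 542 nm.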

In data set [3] the test system is Plasmodium falciparum. The data set is described as follows: Antimalarial activity against Plasmodium falciparum NF54 infected in human serum after 48 hrs by fluorometric method. It is filed as functional, organism-based. A digest of the protocol:
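Asynchronous P. falciparum NF54 cultures at 1.5–2% parasitemia, 5% hematocrit in RPMI with 10% human serum; equal volumes of parasite suspension and compound dilutions (from 100 µg/mL stock) incubated 48 h, 37 °C, 90% N2/5% CO2/5% O2. DNA extracted with proteinase K lysis, stained with ethidium bromide; fluorescence-based viability vs compound-free control. IC50 by Probit; triplicate.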

The subject of data set [4] is Plasmodium falciparum. The data set can be described thus: Antimalarial activity against Plasmodium falciparum NF54 infected in human serum at 22.2 ug/ml after 48 hrs by fluorometric method. It is filed as functional. A digest of the protocol:
as §1

Values after ≈ are worked out from the molar mass of the structure shown. Bounds are passed on as bounds.

Consider `Cc1ccc(C2CC(c3cccc(Nc4ccnc5cc(Cl)ccc45)c3)=NN2C=O)cc1` (stereo unspecified), for which, in the data set with Plasmodium falciparum [1], the inhibition at 20 µg/mL is 0%.
For `CC(=O)N1N=C(c2ccc(Nc3ccnc4cc(Cl)ccc34)cc2)CC1c1ccccc1` (stereo unspecified), in data set [2], the hemolysis at 48 h came to 2.8%. The molecule also returned an IC50 with Plasmodium falciparum [3] of 38 µg/mL (≈ 86.2 µM). Further, 20 µg/mL produced 33% inhibition with Plasmodium falciparum [1].
The matching figures for `COc1ccc(C2CC(c3ccc(Nc4ccnc5cc(Cl)ccc45)cc3)=NN2C(C)=O)cc1` (stereo unspecified): 3.1%, more than 100 µg/mL and 38.3%.
For the molecule `COc1cc(C2CC(c3ccc(Nc4ccnc5cc(Cl)ccc45)cc3)=NN2C(C)=O)cc(OC)c1OC` (stereo unspecified), the inhibition at 20 µg/mL in the data set on Plasmodium falciparum [1] turned out to be 0%.
On the same count and under the same terms, for `CC(=O)N1N=C(c2ccc(Nc3ccnc4cc(Cl)ccc34)cc2)CC1c1ccc(C)cc1` (stereo unspecified) the value was 10.6%.
On to `O=CN1N=C(c2ccc(Nc3ccnc4cc(Cl)ccc34)cc2)CC1c1ccc(Br)cc1` (stereo unspecified), for which the hemolysis at 48 h in data set [2] was 3.2%. This molecule also yielded an IC50 in the data set on Plasmodium falciparum [3] of 14.1 µg/mL (≈ 27.9 µM). In the data set on Plasmodium falciparum [1], this molecule displayed an inhibition at 20 µg/mL of 50.8%.
Regarding `O=CN1N=C(c2cccc(Nc3ccnc4cc(Cl)ccc34)c2)CC1c1ccc(Br)cc1` (stereo unspecified), 20 µg/mL produced 12.5% inhibition in the data set on Plasmodium falciparum [1].
The same measure, in the same setting: next, `CC(=O)N1N=C(c2ccc(Nc3ccnc4cc(Cl)ccc34)cc2)CC1c1ccc(Br)cc1` (stereo unspecified): 6.8%.
With `CCN(CC)CCCC(C)Nc1ccnc2cc(Cl)ccc12` (stereo unspecified) [CHLOROQUINE PHOSPHATE], in data set [2], the hemolysis at 48 h was 17.2%. The molecule also came in with an inhibition at 22.2 µg/mL with Plasmodium falciparum [4] of 68.4%.
